Key:
Assay type in all cases: functional
[1] = test system: NCI-H23; experiment: Growth inhibition of human NCI-H23 cells incubated for 48 hrs by sulforhodamine B assay; details: NCI-H23, 48 h
Method in brief: (§1)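 NCI-60 screen. Compounds were dosed at five concentrations spanning 10^-4 to 10^-8 M for 48 h at 37 °C. Cells were TCA-fixed, stained with 0.4% SRB and read at 515 nm against time-zero and vehicle controls. GI50 is the concentration giving a 50% reduction in net protein increase.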

[2] = test system: SK-MEL-28; experiment: Growth inhibition of human SK-MEL-28 cells incubated for 48 hrs by sulforhodamine B assay; details: SK-MEL-28, 48 h; method in brief: as §1
[3] = test system: HL-60(TB); experiment: Growth inhibition of human HL-60(TB) cells incubated for 48 hrs by sulforhodamine B assay; details: HL-60, 48 h
Method in brief: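 Performed at NCI's 60-line screen. Cells grown in RPMI with 5% FBS and 2 mM L-glutamine, plated 5,000–40,000 cells/well and incubated 24 h at 37 °C before compound addition. DMSO stocks were diluted in medium with gentamicin, and five concentrations spanning 10^-4 to 10^-8 M were tested. Exposure was 48 h. Cells were fixed with TCA, stained with SRB, and read at 515 nm. GI50 taken from log dose-response curves as 50% reduction in net protein increase versus control.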

[4] = test system: SF-295; experiment: Growth inhibition of human SF295 cells incubated for 48 hrs by sulforhodamine B assay; details: SF-295, 48 h; method in brief: as §1
[5] = test system: Malme-3M; experiment: Growth inhibition of human MALME-3M cells incubated for 48 hrs by sulforhodamine B assay; method in brief: as §1
[6] = test system: HCT-15; experiment: Growth inhibition of human HCT15 cells incubated for 48 hrs by sulforhodamine B assay; details: HCT-15, 48 h; method in brief: as §1
[7] = test system: OVCAR-5; experiment: Growth inhibition of human OVCAR5 cells incubated for 48 hrs by sulforhodamine B assay; details: OVCAR-5, 48 h; method in brief: as §1
[8] = test system: SF-268; experiment: Growth inhibition of human SF268 cells incubated for 48 hrs by sulforhodamine B assay; details: SF-268, 48 h; method in brief: as §1
[9] = test system: MCF7; experiment: Growth inhibition of human MCF7 cells incubated for 48 hrs by sulforhodamine B assay; details: MCF7, 48 h; method in brief: as §1
[10] = Cytotoxicity against human M9-ENL1 cells assessed as reduction in cell viability by trypan blue staining-based assay
Method in brief: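 M9-ENL1 AML cells (MLL-ENL-transduced human blood cells) plated at 10^6 cells/mL in alpha-MEM with 5% human plasma, 20% FBS, SCF, IL-3, IL-7 and FLT3. Drug diluted from DMSO stock into PBS, final DMSO ≤0.5%. After 24 h exposure, dead cells assessed by trypan blue and by flow cytometry (Annexin V/PI or Annexin V/7-AAD). Viability normalized to vehicle; EC50 from dose-response curves; triplicate.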

[11] = test system: LOX IMVI; experiment: Growth inhibition of human LOXIMVI cells incubated for 48 hrs by sulforhodamine B assay; method in brief: as §1
[12] = test system: HCT-116; experiment: Growth inhibition of human HCT116 cells incubated for 48 hrs by sulforhodamine B assay; details: HCT-116, 48 h; method in brief: as §1
[13] = test system: MOLT-4; experiment: Growth inhibition of human MOLT4 cells incubated for 48 hrs by sulforhodamine B assay; details: MOLT-4, 48 h; method in brief: as §1
[14] = test system: HOP-92; experiment: Growth inhibition of human HOP92 cells incubated for 48 hrs by sulforhodamine B assay; details: HOP-92, 48 h; method in brief: as §1
[15] = test system: A549; experiment: Growth inhibition of human A549/ATCC cells incubated for 48 hrs by sulforhodamine B assay; details: A549, 48 h; method in brief: as §1
[16] = test system: OVCAR-8; experiment: Growth inhibition of human OVCAR8 cells incubated for 48 hrs by sulforhodamine B assay; details: OVCAR-8, 48 h; method in brief: as §1
[17] = test system: NCI/ADR-RES; experiment: Growth inhibition of human NCI/ADR-RES cells incubated for 48 hrs by sulforhodamine B assay; method in brief: as §1
[18] = test system: KM12; experiment: Growth inhibition of human KM12 cells incubated for 48 hrs by sulforhodamine B assay; details: KM12, 48 h; method in brief: as §1
[19] = test system: UACC-62; experiment: Growth inhibition of human UACC62 cells incubated for 48 hrs by sulforhodamine B assay; details: UACC-62, 48 h
Method in brief: (§2)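 NCI-60 screen run at NCI. Cells grown in RPMI medium with 5% FBS and 2 mM L-glutamine, plated at 5,000–40,000 cells/well, and preincubated 24 h at 37 °C. Time-zero plates were TCA-fixed. Compounds came from DMSO stocks and were tested at five concentrations from 10^-4 to 10^-8 M for 48 h. Cells were then TCA-fixed, stained with 0.4% SRB, and OD read at 515 nm. GI50 is the concentration giving a 50% reduction in net protein increase versus control.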

[20] = test system: CCRF-CEM; experiment: Growth inhibition of human CCRF-CEM cells incubated for 48 hrs by sulforhodamine B assay; method in brief: as §1
[21] = test system: RXF 393; experiment: Growth inhibition of human RXF393 cells incubated for 48 hrs by sulforhodamine B assay; details: RXF 393, 48 h; method in brief: as §1
[22] = test system: U-251; experiment: Growth inhibition of human U251 cells incubated for 48 hrs by sulforhodamine B assay; details: U-251, 48 h; method in brief: as §2
[23] = test system: SNB-19; experiment: Growth inhibition of human SNB19 cells incubated for 48 hrs by sulforhodamine B assay; details: SNB-19, 48 h; method in brief: as §2
[24] = test system: HT-29; experiment: Growth inhibition of human HT-29 cells incubated for 48 hrs by sulforhodamine B assay; details: HT-29, 48 h; method in brief: as §1
[25] = test system: K562; experiment: Growth inhibition of human K562 cells incubated for 48 hrs by sulforhodamine B assay; details: K562, 48 h; method in brief: as §1
[26] = test system: NCI-H226; experiment: Growth inhibition of human NCI-H226 cells incubated for 48 hrs by sulforhodamine B assay; details: NCI-H226, 48 h; method in brief: as §1
[27] = test system: SN12C; experiment: Growth inhibition of human SN12C cells incubated for 48 hrs by sulforhodamine B assay; method in brief: as §1
[28] = test system: SK-OV-3; experiment: Growth inhibition of human SKOV3 cells incubated for 48 hrs by sulforhodamine B assay; details: SK-OV-3, 48 h; method in brief: as §1
[29] = test system: NCI-H322M; experiment: Growth inhibition of human NCI-H322M cells incubated for 48 hrs by sulforhodamine B assay; method in brief: as §1
[30] = test system: UACC-257; experiment: Growth inhibition of human UACC257 cells incubated for 48 hrs by sulforhodamine B assay; details: UACC-257, 48 h; method in brief: as §2
[31] = test system: NCI-H460; experiment: Growth inhibition of human NCI-H460 cells incubated for 48 hrs by sulforhodamine B assay; details: NCI-H460, 48 h; method in brief: as §1
[32] = test system: SF-539; experiment: Growth inhibition of human SF539 cells incubated for 48 hrs by sulforhodamine B assay; details: SF-539, 48 h; method in brief: as §1
[33] = test system: UO-31; experiment: Growth inhibition of human UO31 cells incubated for 48 hrs by sulforhodamine B assay; details: UO-31, 48 h; method in brief: as §2
[34] = test system: A498; experiment: Growth inhibition of human A498 cells incubated for 48 hrs by sulforhodamine B assay; details: A498, 48 h; method in brief: as §1
[35] = test system: RPMI-8226; experiment: Growth inhibition of human RPMI8226 cells incubated for 48 hrs by sulforhodamine B assay; details: RPMI-8226, 48 h; method in brief: as §1
[36] = test system: NCI-H522; experiment: Growth inhibition of human NCI-H522 cells incubated for 48 hrs by sulforhodamine B assay; details: NCI-H522, 48 h; method in brief: as §1
[37] = test system: SW-620; experiment: Growth inhibition of human SW620 cells incubated for 48 hrs by sulforhodamine B assay; details: SW-620, 48 h; method in brief: as §2

| Structure (SMILES) | GI50 [1] [nM] | GI50 [2] [nM] | GI50 [3] [nM] | GI50 [4] [nM] | GI50 [5] [nM] | GI50 [6] [nM] | GI50 [7] [nM] | GI50 [8] [nM] | GI50 [9] [nM] | EC50 [10] [nM] | GI50 [11] [nM] | GI50 [12] [nM] | GI50 [13] [nM] | GI50 [14] [nM] | GI50 [15] [nM] | GI50 [16] [nM] | GI50 [17] [nM] | GI50 [18] [nM] | GI50 [19] [nM] | GI50 [20] [nM] | further results |
| --- | --- | --- | --- | --- | --- | --- | --- | --- | --- | --- | --- | --- | --- | --- | --- | --- | --- | --- | --- | --- | --- |
| C=C1C(=O)O[C@@H]2[C@H]3O[C@]3(C)CC/C=C(/COC(=O)c3cn(C)c4ccccc34)CC[C@@H]12 | 1930 | 1550 | 1540 | 2410 | 1620 | 530 | 1560 | 1300 | 400 | 7200 | 220 | 1020 | 570 | 360 | 1820 | 800 | 2150 | 1830 | 1260 | 210 | GI50 [21]: 580 nM; GI50 [22]: 1420 nM; GI50 [23]: 1590 nM; GI50 [24]: 520 nM; GI50 [25]: 400 nM; GI50 [26]: 1480 nM; GI50 [27]: 710 nM; GI50 [28]: 4330 nM; GI50 [29]: 3010 nM; GI50 [30]: 1320 nM; GI50 [31]: 1730 nM; GI50 [32]: 740 nM; GI50 [33]: 770 nM; GI50 [34]: 1590 nM; GI50 [35]: 210 nM; GI50 [36]: 390 nM; GI50 [37]: 300 nM |
| C=C1C(=O)O[C@@H]2[C@H]3O[C@]3(C)CC/C=C(/COC(=O)c3cc4cc(OC)ccc4[nH]3)CC[C@@H]12 | 1490 | 1230 | 320 | 2420 | 1610 | 320 | 1770 | 1660 | 340 | 1800 | 300 | 420 | 1320 | 440 | 1660 | 1580 | 1680 | 1540 | 1380 | 340 | GI50 [21]: 1140 nM; GI50 [22]: 1600 nM; GI50 [23]: 1570 nM; GI50 [24]: 350 nM; GI50 [25]: 560 nM; GI50 [26]: 1570 nM; GI50 [27]: 1770 nM; GI50 [28]: 4900 nM; GI50 [29]: 1880 nM; GI50 [30]: 1610 nM; GI50 [31]: 1830 nM; GI50 [32]: 1020 nM; GI50 [33]: 1120 nM; GI50 [34]: 1630 nM; GI50 [35]: 500 nM; GI50 [36]: 700 nM; GI50 [37]: 640 nM |
| C=C1C(=O)O[C@@H]2C3O[C@]3(C)CC/C=C(\C)CC[C@@H]12 (stereo partly specified) | 20200 | 21000 | 5710 | 28900 | 13800 | 10200 | 34100 | 25100 | 16400 | 5500 | 8240 | 10800 | 14300 | 13500 | 91800 | 17100 | 15000 | 16200 | 16800 | 9160 | GI50 [21]: 12200 nM; GI50 [22]: 41500 nM; GI50 [23]: 70900 nM; GI50 [24]: 23500 nM; GI50 [25]: 22600 nM; GI50 [26]: 20500 nM; GI50 [27]: 22800 nM; GI50 [28]: 54700 nM; GI50 [29]: 21700 nM; GI50 [30]: 14400 nM; GI50 [31]: 18800 nM; GI50 [32]: 18900 nM; GI50 [33]: 41900 nM; GI50 [34]: 7040 nM; GI50 [35]: 8200 nM; GI50 [36]: 5470 nM; GI50 [37]: 14500 nM |
